Measured values as given in ChEMBL document CHEMBL4130635, “2,4-Diaminoquinazolines as Dual Toll-like Receptor (TLR) 7/8 Modulators for the Treatment of Hepatitis B Virus” (J Med Chem, 2018).
Calls of active or inactive are those of the source. No cut-off for these calls is given here.

Columns and labels:
TK6 = assay: Genotoxicity in human TK6 cells by in vitro micronuleus test; type: toxicity, cell-based
Method in brief: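 In vitro micronucleus test in TK-6 cells.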

[1] = AUC (0 to last) in C57BL/6J mouse plasma at 10 mg/kg, po by LC-MS analysis; type: ADME, organism-based; set-up: dose 10 mg/kg, route oral, time 0 - last
Method in brief: (§1)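 Healthy C57BL/6 mice were dosed once by mouth at 0.3, 1, 3, 10 or 30 mg/kg in 20% HP-β-CD, in groups of 15 per dose. Three mice per group were sacrificed at 0.5, 1, 2, 4 or 7 h, and plasma and liver compound levels were measured by LC–MS. Values were rounded to whole numbers.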

[2] = AUC (0 to last) in C57BL/6J mouse liver at 10 mg/kg, po by LC-MS analysis; type: ADME, organism-based; conditions: in vivo; method in brief: as §1
Plasma [3] = assay: Induction of IFNalpha levels in C57BL/6J mouse plasma at 0.3 mg/kg, po by ELISA; type: functional, organism-based
Liver [4] = assay: Induction of IFNalpha levels in C57BL/6J mouse liver at 10 mg/kg, po by ELISA (reference value: 30 pg/g); type: functional
Plasma [5] = assay: Effect on cytokine profile in C57BL/6J mouse plasma assessed as IL-12p70 levels at 3 mg/kg, po by multiplex assay (reference value: 560 pg/ml); type: functional
Method in brief: (§2)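 Single oral gavage in 20% HP-β-CD to healthy C57BL/6 mice, groups of 15 at 0.3, 1, 3, 10 or 30 mg/kg. Three mice per group sacrificed at 0.5, 1, 2, 4 or 7 h. Plasma and liver cytokines by multiplex, maximum level reported, rounded to nearest multiple of 5.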

Plasma [6] = assay: Effect on cytokine profile in C57BL/6J mouse plasma assessed as IL-12p70 levels at 10 mg/kg, po by multiplex assay (reference value: 560 pg/ml); type: functional; method in brief: as §2
Plasma [7] = assay: Effect on cytokine profile in C57BL/6J mouse plasma assessed as IFNgamma levels at 0.3 mg/kg, po by multiplex assay; type: functional, organism-based; method in brief: as §2
Liver [8] = assay: Proinflammatory activity in C57BL/6J mouse liver assessed as IL-1beta levels at 1 mg/kg, po by multiplex assay; type: functional
Liver [9] = assay: Proinflammatory activity in C57BL/6J mouse liver assessed as IL-1beta levels at 10 mg/kg, po by multiplex assay; type: functional
Plasma [10] = assay: Proinflammatory activity in C57BL/6J mouse plasma assessed as IL-6 levels at 3 mg/kg, po by multiplex assay (reference value: 505 pg/ml); type: functional
Liver [11] = assay: Proinflammatory activity in C57BL/6J mouse liver assessed as TNFalpha levels at 0.3 mg/kg, po by multiplex assay (reference value: 15 pg/g); type: functional
Cynomolgus monkey [12] = assay: Plasma concentration in cynomolgus monkey at 9 mg/kg, po by LC-MS analysis; type: ADME, organism-based, Macaca fascicularis; conditions: in vivo
Cynomolgus monkey [13] = assay: Induction of IFNalpha levels in cynomolgus monkey plasma at 30 mg/kg, po after 24 hrs by ELISA; type: functional, Macaca fascicularis
Method in brief: (§3)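 Healthy cynomolgus monkeys given single oral doses of 1, 3, 9 and 30 mg/kg, with a 2-week wash-out planned between doses. Systemic cytokine levels in plasma were sampled at 0.5, 1, 2, 4, 9 and 24 h postdose.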

Cynomolgus monkey [14] = assay: Effect on cytokine profile in cynomolgus monkey plasma assessed as IL-15 levels at 1 mg/kg, po after 24 hrs by Luminex assay (reference value: 20 pg/ml); type: functional, Macaca fascicularis; method in brief: as §3
Cynomolgus monkey [15] = assay: Effect on cytokine profile in cynomolgus monkey plasma assessed as IL-15 levels at 9 mg/kg, po after 24 hrs by Luminex assay (reference value: 20 pg/ml); type: functional, Macaca fascicularis; method in brief: as §3
Cynomolgus monkey [16] = assay: Proinflammatory activity in cynomolgus monkey plasma assessed as TNFalpha levels at 1 mg/kg, po after 24 hrs by Luminex assay (reference value: 285 pg/ml); type: functional, organism-based; conditions: Macaca fascicularis
Cynomolgus monkey [17] = assay: Activation of monocytes in cynomolgus monkey plasma assessed as upregulation of MIP1 levels at 9 mg/kg, po after 24 hrs by Luminex assay (reference value: 37 pg/ml); type: functional, Macaca fascicularis
Cynomolgus monkey [18] = assay: Induction of ISG response in cynomolgus monkey plasma assessed as upregulation of Mx1 mRNA expression at 1 mg/kg, po after 24 hrs by Fluidigm RT-qPCR analysis (reference value: 1); type: functional, Macaca fascicularis
Method in brief: (§4)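 Cynomolgus monkeys, single oral doses of 1, 3, 9 and 30 mg/kg with a planned 2-week wash-out between doses. Systemic ISG (ISG15, Mx1, OAS1) mRNA was measured by Fluidigm RT-qPCR at 1, 2, 4, 8 and 24 h postdose.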

Cynomolgus monkey [19] = assay: Induction of ISG response in cynomolgus monkey plasma assessed as upregulation of Oas1b mRNA expression at 3 mg/kg, po after 24 hrs by Fluidigm RT-qPCR analysis (reference value: 1); type: functional, Macaca fascicularis; method in brief: as §4
Cynomolgus monkey [20] = assay: Induction of ISG response in cynomolgus monkey plasma assessed as upregulation of Oas1b mRNA expression at 30 mg/kg, po after 24 hrs by Fluidigm RT-qPCR analysis (reference value: 1); type: functional, Macaca fascicularis; method in brief: as §4
Cynomolgus monkey [21] = assay: Toxicity in cynomolgus monkey assessed as induction of clinical pathology changes up to 30 mg/kg, po; type: organism-based, Macaca fascicularis; conditions: in vivo
Cynomolgus monkey [22] = assay: Upregulation of Tlr8 expression in cynomolgus monkey plasma at 1 to 30 mg/kg, po after 24 hrs by Fluidigm RT-qPCR analysis; type: functional, organism-based; conditions: Macaca fascicularis
[23] = target: T1, TLR7 and TLR8 (Homo sapiens) (UniProt Q9NYK1+Q9NR97); assay: Agonist activity at TLR7/8 in human PBMCs co-cultured with primary human hepatocytes infected with HBV genotype C for 12 days assessed as increase in CXCL10 levels up to 5 uM measured after 42 days
[24] = target: T1, TLR7 and TLR8 (Homo sapiens); assay: Agonist activity at TLR7/8 in human PBMCs co-cultured with primary human hepatocytes infected with HBV genotype C for 12 days assessed as increase in VEGF levels up to 5 uM measured after 42 days

For `CCC[C@@H](CCO)Nc1nc(N)nc2c(F)cccc12`, the Activity (TK6) was “Non-Toxic”, the AUC(0-t) [1] was 141 ng·h/mL and the AUClast [2] was 2315 ng·h/g. For the same compound, the Activity (Plasma [3]) was “Below limit of detection”, the Activity (Liver [4]) was 1365 pg/g and the Activity (Plasma [5]) was 330 pg/mL. The Activity (Plasma [6]) was 630 pg/mL, the Activity (Plasma [7]) was “Below limit of detection” and the Activity (Liver [8]) was 16445 pg/g. For the same compound, the Activity (Liver [9]) was 29525 pg/g, the Activity (Plasma [10]) was 4970 pg/mL and the Activity (Liver [11]) was 1945 pg/g. For the same compound, the Cp (Cynomolgus monkey [12]) was 200 ng/mL, the Activity (Cynomolgus monkey [13]) was >51200 pg/mL and the Activity (Cynomolgus monkey [14]) was 20 pg/mL. The Activity (Cynomolgus monkey [15]) was 75 pg/mL, the Activity (Cynomolgus monkey [16]) was “Below limit of detection” and the Activity (Cynomolgus monkey [17]) was 310 pg/mL. The “fold change (FC)” value (Cynomolgus monkey [18]) was 40, the “fold change (FC)” value (Cynomolgus monkey [19]) was 265 and the “fold change (FC)” value (Cynomolgus monkey [20]) was 235. For the same compound, the Activity (Cynomolgus monkey [21]) was “Non-Toxic”, the Activity (Cynomolgus monkey [22]) was “inactive” and the Activity [23] was “Active”. The Activity [24] was “Active”.
